Compound activity (PubChem)
SIRT5 inh: sirtuin-5 (human) deacylase inhibition; Q9NXA8; Purified SirT5, succinyl-peptide AMC, trypsin-coupled fluorescence; inhibition, % at 15 µM; hit rate 1.1% among 330,000; AID 652115; in the data active = inhibition above about 15%
Target sequence (Q9NXA8 whole entry, looked up): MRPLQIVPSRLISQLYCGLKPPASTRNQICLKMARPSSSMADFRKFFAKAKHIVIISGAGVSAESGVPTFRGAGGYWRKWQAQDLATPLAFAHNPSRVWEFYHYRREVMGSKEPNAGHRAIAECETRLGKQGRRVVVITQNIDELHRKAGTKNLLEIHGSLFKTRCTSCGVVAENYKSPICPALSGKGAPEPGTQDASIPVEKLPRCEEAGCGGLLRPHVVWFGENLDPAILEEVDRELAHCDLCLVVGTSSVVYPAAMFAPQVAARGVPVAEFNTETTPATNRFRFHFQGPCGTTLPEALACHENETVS
FGF22 binding: FGF22 (human) thermal shift binding | Q9HCT0 | recombinant FGF22 thermal shift, SYPRO orange fluorescence; percent of sucrose octasulfate shift, DMSO zero | activity (Tm shift, normalised), % at 9.99 µM | hit rate 1.5% among 340,000 | AID 651658;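 active = mean Tm shift, scaled 0 neutral to 100 positive control, at about 1.3% or above, every replicate too, limit read from the data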
Target sequence (Q9HCT0 whole entry, looked up): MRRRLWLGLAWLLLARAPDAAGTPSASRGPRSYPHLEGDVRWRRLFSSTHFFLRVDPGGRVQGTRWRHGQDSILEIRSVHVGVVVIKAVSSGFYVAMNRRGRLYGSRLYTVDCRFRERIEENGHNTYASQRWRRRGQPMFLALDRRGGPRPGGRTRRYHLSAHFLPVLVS
E-sel inducer: E-selectin induction on HUVECs; hit rate 0.37% among 260,000; activation, % at 7.58 µM; HUVEC E-selectin immunofluorescence imaging; normalized: neutral wells 0, TNF-alpha wells 100; AID 686992;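 active = mean E-selectin-positive cell signal at least 10% of the positive control, reached in at least 60% of replicates, without over 20% cell loss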
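Assay system: HUVEC primary endothelial cells. Input: 3,000 HUVEC seeded per well. Doses: one compound dose added by pin transfer. Read-out basis: % PE-positive cells. Benchmarks: TNF-alpha high, DMSO low. Detection: immunofluorescence imaging. Buffer or medium: EGM-2, gelatin.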
rRNA inh HTS: inhibitors of bacterial rRNA selective over humanized ribosomes; hit rate 1.6% among 350,000; E. coli WT GFP vs humanized-ribosome RFP mutants, fluorescence, 24 h; stronger effect = lower value; DMSO median 0, no signal -100; AID 720706; GFP signal change (wild-type ribosome), % (test concentration not listed);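 active = significant combined selectivity score with lowered wild-type GFP, culture density cut under 30%, mutant RFP and density less affected; inactive = any of these conditions unmet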
FN deposition inh: fibronectin deposition inhibition; AH1F fibroblasts, Alexa488-fibronectin deposition fluorescence, overnight; inhibition, % at 12.6 µM; hit rate 0.086% among 350,000; AID 743247;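 active = mean inhibition across replicates of 30% or more, regardless of how many single replicates reach that level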
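Measured by – fluorescence 485/525 nm · System – AH1F fibroblast monolayer, labelled fibronectin deposition · Amount – 10000 cells per well · Buffer or medium – serum-reduced DMEM (2% serum) · Doses – single dose, pinned · Also added – fluorescent fibronectin at 24 nM final · Schedule – 1 h cell attachment, overnight exposure to compound and label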
Statin myotox sup: suppression of simvastatin myotoxicity; C2C12 myotubes + simvastatin, ATP luminescence, 48 h; scaled: DMSO 0, geranylgeraniol control 100; rescue of ATP level, % at 7.49 µM; hit rate 0.78% among 330,000;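 active = mean ATP rescue above about 67%, or every replicate alone reaching that limit, limit read from the data, passing the limit was not always enough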;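 also: myotubes were challenged with 10 µM simvastatin during compound exposure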
A number is an active result; n = inactive; x = not tested or not shown. An excerpt weighted towards active compounds, which were near 4% of everything screened.

SMILES | SIRT5 inh | FGF22 binding | E-sel inducer | rRNA inh HTS | FN deposition inh | Statin myotox sup
C[C@@H]1CN([C@H](C)CO)C(=O)c2cccc(NS(=O)(=O)c3cccs3)c2O[C@@H]1CN(C)Cc1ccc(-c2ccccc2)cc1 | n | n | n | n | x | 70
CCNc1nc2nonc2nc1NCC | x | x | x | x | x | n
CCOc1ccccc1C(=O)n1nc(C)cc1C | x | x | x | x | x | 114
Cc1ccc(S(=O)(=O)Nc2ccc3c(c2)CC(=O)N([C@@H](C)CO)C[C@H](C)[C@H](CN(C)Cc2ccc(Cl)c(Cl)c2)O3)cc1 | n | n | n | n | n | n
CN(C)c1ccc(NC(=S)NC23CC4CC(CC(C4)C2)C3)cc1 | n | n | 73.3 | n | n | n
COc1ccccc1NC(=O)N1CC(=O)N2[C@@H](CO)[C@@H](c3ccc(C#CC4CC4)cc3)[C@@H]2C1 | n | x | n | n | x | x
COc1cccc(OC)c1C(=O)NC(=S)Nc1ccc2oc(-c3ccncc3)nc2c1 | n | x | n | -14 | n | n
C/C=C/c1ccc2c(c1)O[C@@H](CN(C)C(=O)CN1CCOCC1)[C@@H](C)CN([C@H](C)CO)S2(=O)=O | n | n | n | n | n | n
Nn1c(SCC(=O)Nc2ccc(F)cc2F)nnc1-c1cccnc1 | x | x | x | x | n | 112
C=CCn1c(=O)c(C(C)=O)cn(N(C)c2ncc(C(F)(F)F)cc2Cl)c1=O | n | 43 | n | n | n | x
O=S(=O)(N[C@@H]1CC[C@@H](CCn2cc(Cc3ccccc3)nn2)O[C@H]1CO)c1ccccc1F | 20 | n | n | n | n | n
O=C1c2ccccc2C(c2nnnn2Cc2ccccc2)N1Cc1ccco1 (configuration not stated) | 15 | n | n | n | n | x
Cc1cc(-c2nn(-c3ccccc3F)cc2CN2CCCC(O)C2)c(C)s1 (configuration not stated) | n | n | n | n | n | n
C[C@H]1CN([C@@H](C)CO)C(=O)c2cc(NC(=O)CCN3CCOCC3)ccc2O[C@H]1CN(C)C | n | n | x | n | x | n
CC(O)CNCCCOc1ccc(Cl)cc1C(C)(C)C (configuration not stated) | x | n | n | -40.9 | n | x
O=C(C[C@H]1CC[C@@H]2[C@H](COC[C@H](O)CN2S(=O)(=O)c2cccc(Cl)c2)O1)NCCCN1CCOCC1 | n | n | n | n | n | n
O=C1Nc2ccccc2C1Cc1ccccn1 (configuration not stated) | x | n | 48 | n | n | x
O=C1CNC(=S)N1Cc1ccccc1 | n | 43 | n | n | n | x
CC(C)S(=O)(=O)c1ccc(C(=O)Nc2ccc(F)cc2F)cn1 | n | 43 | x | n | n | x
COCC(=O)N(C)C[C@H]1Oc2ncc(C#Cc3ccccc3)cc2C(=O)N([C@@H](C)CO)C[C@H]1C | n | n | n | n | n | n
C=CCn1c(Sc2ncc([N+](=O)[O-])s2)n[nH]c1=O | n | n | n | -28.4 | n | x
COC(=O)C[C@H]1CC[C@H]2[C@@H](COc3ccc(NS(=O)(=O)c4ccc(F)cc4)cc3C(=O)N2C)O1 | n | n | n | n | n | x
COC(=O)C(CC#Cc1ccc2c(c1)[C@]1(C(=O)N2)[C@H](C(=O)NC[C@H](O)c2ccccc2)[C@H]2C(=O)O[C@H](c3ccccc3)[C@H](c3ccccc3)N2[C@@H]1c1ccccc1OCCO)C(=O)OC | 19.4 | n | x | x | x | x
Cc1c(Cl)cccc1NC(=S)N1CCN(C(=O)c2ccco2)CC1 | n | n | x | -27.7 | n | n
O=C(N/N=C/c1ccccn1)c1cccc([N+](=O)[O-])c1 | n | n | n | n | n | x
SMILES | SIRT5 inh | FGF22 binding | E-sel inducer | rRNA inh HTS | FN deposition inh | Statin myotox sup
CCCN1[C@@H]2Cn3c(cccc3=O)[C@H]1[C@@H](C(=O)N[C@@H](C)c1ccccc1)[C@@H]2CO | n | x | n | n | x | x
O=C(CNS(=O)(=O)c1ccc(Br)s1)N1CCN(c2ncccn2)CC1 | x | x | x | x | x | 149.6
COc1ccc(/C=C(\C#N)C(=O)OCC(=O)NCc2ccccc2)cc1 | n | 34 | n | n | n | x
CO[C@@H]1CN(C)C(=O)c2cc(NC(=O)Nc3c(C)noc3C)ccc2OC[C@H](C)N(C)C[C@@H]1C | n | n | n | n | n | n
COC(=O)c1ccccc1S(=O)(=O)N1CCC(C(=O)NCc2ccccn2)CC1 | x | 43 | n | n | n | n
CN1CCN(C(=O)C[C@@H]2CC[C@H]3[C@H](COc4ccc(NC(=O)c5ccc(F)c(F)c5)cc4C(=O)N3C)O2)CC1 | n | n | n | n | n | n
COc1ccc(N2C(=O)CC(Nc3ccc(C(=O)O)cc3)C2=O)cc1OC (configuration not stated) | n | 43 | x | n | n | x
C[C@@H]1CN([C@@H](C)CO)C(=O)c2cc(NS(C)(=O)=O)ccc2O[C@H]1CN(C)S(=O)(=O)c1ccc(F)cc1 | n | n | n | n | x | n
O=C(C[C@H]1CC[C@@H]2[C@H](COC[C@@H](O)CN2C(=O)Nc2ccc3c(c2)OCO3)O1)N1CCN(c2ccccc2)CC1 | n | n | n | n | n | n
CC1C/C(=C/c2ccncc2)C(=O)/C(=C/c2ccncc2)C1 (configuration not stated) | n | n | n | -22 | n | n
COc1ccc(C2C(C(C)=O)=C(O)C(=O)N2c2ccc(Br)cn2)cc1 (configuration not stated) | x | x | x | x | x | 136
COc1cc(CN2CCN(C(=O)c3ccc(-c4ccccc4)cc3)CC2)cc(OC)c1OC | n | n | x | n | x | n
Cn1cc(Br)c(C(=O)Nc2c(F)c(F)c(F)c(F)c2F)n1 | 21 | n | n | x | n | x
CO[C@H]1CN(C)C(=O)c2cc(NC(=O)Nc3ccccc3F)ccc2OC[C@H](C)N(Cc2ccccc2C(=O)O)C[C@H]1C | x | n | n | n | n | n
Fc1cnc(N2CCN(c3ccccc3)CC2)nc1N1CCN(c2ccccc2)CC1 | n | n | n | n | 30.5 | x
COc1ccc(S(=O)(=O)N(C)C[C@@H]2Oc3ccc(NC(=O)CCN4CCOCC4)cc3C(=O)N([C@@H](C)CO)C[C@@H]2C)cc1 | n | n | n | n | x | n
C[C@@H]1CN([C@@H](C)CO)C(=O)Cc2cc(NS(=O)(=O)c3cn(C)cn3)ccc2O[C@H]1CN(C)Cc1ccc(C(F)(F)F)cc1 | n | n | n | n | x | n
CCOC(=O)C1(CC)NC(c2ccco2)C2C(=O)N(CC)C(=O)C21 (configuration not stated) | x | x | x | x | n | n
Cn1cnc(S(=O)(=O)N2C[C@@H](O)COC[C@@H]3O[C@@H](CC(=O)NCc4ccc(F)cc4)CC[C@H]32)c1 | n | n | n | n | n | n
C[C@H](NC(=O)c1ccccc1)C(=O)Nc1nc(-c2ccccn2)cs1 | n | 43 | n | n | n | x
Cc1oc(-c2cccc(Cl)c2)nc1CS(=O)(=O)CC(=O)NC1CC1 | n | n | x | n | n | n
COc1cccc(-c2cnc3c(c2)C(=O)N([C@@H](C)CO)C[C@H](C)[C@@H](CN(C)Cc2ccccc2)O3)c1 | n | n | n | n | x | n
O=C(NCc1ccccc1)c1cc(-c2cccs2)on1 | n | n | x | n | x | n
CCC(CCC(=O)Nc1ccn(-c2ccccc2)n1)C(=O)O (configuration not stated) | x | x | x | x | x | 121
Cc1noc(C)c1NC(=O)NCC[C@H]1CC[C@@H](NC(=O)Cc2cccnc2)[C@H](CO)O1 | n | n | n | n | n | n
